Published values pooled from the literature.
Protocols differ between the studies behind these lines.
KCNH2: Voltage-gated inwardly rectifying potassium channel KCNH2 (KCNH2, Homo sapiens, UniProt Q12809)

| Structure (SMILES) | tested on | test | test system | conditions | measurement | result |
| --- | --- | --- | --- | --- | --- | --- |
| CC(C)n1ncc2c(C(=O)NCC3(C)CNC3)cc(C3CC3)nc21 | RD | cell growth or viability, neutral red |  |  | CC50 | > 100 µM |
| CC(C)n1cc(C#N)c2cc(-n3cc(C(=O)O)cn3)ccc21 |  |  | human, plasma | oral, 100 mg, single dose, fasted, healthy volunteers | Tmax | 2.99 h |
| O=C(COc1ccc(Cl)cc1)NC12CC(c3nnc([C@H]4C[C@@H](OC(F)(F)F)C4)o3)(C1)C2 |  |  | human, plasma | oral, 45 mg, multiple doses, once daily, steady state, healthy volunteers | Tmax | 4.03 h |
| COc1cc(N)c(Cl)cc1C(=O)NC1CCN(CCCOc2ccc(F)cc2)CC1OC (centres unmarked) | KCNH2 | ion current, inhibitor, patch clamp | HEK293 | 10 nM, pH 7.4 | inhibition | 39% |
| COc1nc(-c2cccc(-c3ccccc3)c2C)ccc1CNCCNC(=O)CCCCCCCCCCC(=O)N1CCN(CCNC(=O)c2cc3c(=O)n4cccc(C)c4nc3n(CCc3cccs3)c2=N)CC1 |  |  | male Sprague-Dawley rat, plasma | intraperitoneal, 4 mg/kg | MRT(0-t) | 7.1 h |
| NC(=O)c1ncn([C@@H]2O[C@H](CO)[C@@H](O)[C@H]2O)n1 | RD | cell growth or viability, MTT |  |  | CC50 | 104 µM |
| CCOC(=O)C1=C(CN2CCC[C@@H]2C(=O)Nc2ccc(B(O)O)cc2)NC(c2nccs2)=N[C@H]1c1ccc(F)cc1Br | KCNH2 | ion current, inhibitor, patch clamp | HEK293 | 30 µM, pH 7.4 | inhibition | 83% |
| O=C(O)COc1cccc(-c2nc(Nc3ccc4[nH]ncc4c3)c3ccccc3n2)c1 | Bile salt export pump (ABCB11, Homo sapiens, UniProt O95342) | transporter uptake, inhibitor, radiometric |  |  | IC50 | 48.2 µM |
| COc1cc(N)c(Cl)cc1C(=O)NC1CCN(CCCOc2ccc(F)cc2)CC1OC (centres unmarked) | KCNH2 | ion current, inhibitor, patch clamp | HEK293 | 50 nM | inhibition | 60.7% |
| COc1cccc(OC)c1-c1cc(C(=O)NC2(C(=O)O)C3CC4CC(C3)CC2C4)nn1-c1ccc(C(=O)N(C)CCCN(C)CCCN(C)C(=O)CN2CCN(CC(=O)[O-])CCN(CC(=O)[O-])CCN(CC(=O)[O-])CC2)cc1C(C)C.[177Lu+3] (centres unmarked) | HT-29 |  | stomach | 7 days, tumour-bearing | tracer uptake | 0.09 %ID/g |
| CC(=O)N1CCC(C(=O)N2CCN3C(=O)c4cc(-c5ccccc5)ccc4NC(=O)C3C2)CC1 (centres unmarked) | KCNH2 | ion current, inhibitor, patch clamp | HEK293 | 1 µM | inhibition | 5.6% |
| O=C(Cn1ccnc1[N+](=O)[O-])NCc1ccccc1 | LLC-MK2 | cell growth or viability |  |  | CC50 | 257 µg/mL |
| Cn1c(=O)c2[nH]cnc2n(C)c1=O |  |  | male Sprague-Dawley rat, plasma | intravenous, 11.25 mg/kg | MRT(0-inf) | 6.51 h |
| C[C@H]1Oc2cc(cnc2N)-c2c(nn(C)c2C#N)CN(C)C(=O)c2ccc(F)cc21 |  |  | Sprague-Dawley rat, plasma | intravenous, 1 mg/kg, single dose | MRT(0-inf) | 4.96 h |
| COc1ccc2c(c1)CN(C(=O)CCN1CCC(Cc3ccccc3)CC1)CC[S@@+]2[O-] |  |  | male human, plasma | intravenous, 0.4 mg/kg, healthy volunteers | Tmax | 0 h |
| N[C@H]1C(O)O[C@H](CO)[C@@H](O)[C@@H]1O (some centres unmarked) | Caco-2 | cell growth or viability, CCK-8 |  | 50 mM | viability | 97.9% |
| CN1C[C@H](COc2nccc3c(NCc4ccco4)cc(Cl)nc23)OC1=O | KCNH2 | ion current, inhibitor | HEK293 | 1 µM | inhibition | 8.8% |
